# Screening results (PubChem BioAssay)
# Shown are actives, neighbours in structure and some others; about 1.7% of the full set was active somewhere.
# miR-122 sensor: blocks miR-122 activity in Huh7 sensor cells. Huh7 miR-122 Renilla luciferase sensor, 48 h; neutral wells = 0, positive control = 100. activation (reporter increase), % at 12.5 µM. actives 0.3% (n = 340,000). AID 602342;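 active means mean replicate activation score at least 90 and every replicate individually at or above 90; inconclusive means only one of the two criteria met; inactive means neither criterion met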;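 further: higher luciferase means less miR-122 activity so hits act as miR-122 inhibitors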
# CFTR F508del cor: correctors of CFTR F508del function in bronchial epithelial cells; CFBE cells, YFP halide quenching; stimulated with forskolin plus potentiator P3; % fluorescence drop versus neutral controls; activity (quench increase), % at 7.58 µM; actives 0.36% (n = 350,000); AID 720511;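 active means mean added fluorescence quench of at least 8% versus neutral control, with both replicates also reaching 8%; inconclusive means only one of the mean or replicate conditions met; inactive means mean below 8% and not both replicates reaching 8%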;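 further: cells transiently co-express mutant CFTR-F508del with the halide-sensitive YFP; corrector assay measuring rescue of mutant channel to the surface after 24 h compound exposure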
# ARNT TACC3 PPI: disrupts binding between human ARNT and TACC3. Q9Y6A5. AlphaScreen His-ARNT PAS-B/GST-TACC3 binding, luminescence; TACC3 fragment carries E629A point mutation. inhibition, % at 9.99 µM. actives 0.66% (n = 390,000). AID 623870;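 active means mean inhibition of replicates at least 50% and at least half of replicates each reaching 50%; inconclusive means half or more replicates reach 50% but mean below 50%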;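 further: 0% = complete ARNT plus TACC3 wells and 100% = ARNT alone without TACC3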
# CAL PDZ FP-1: CAL PDZ (human) peptide binding inhibition; Q9HD26; purified CAL PDZ, TMR-peptide fluorescence polarization, 1 h; inhibition, % at 24.9 µM; actives 0.92% (n = 300,000);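 active means mean inhibition of at least 30% with at least half of replicates also reaching 30%; inconclusive means no clear call, values can overlap the other calls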;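 further: 0% = DMSO neutral control and 100% = excess unlabeled competitor peptide PRC23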
# CAL PDZ FP-2: inhibitors of human CAL PDZ peptide binding | inhibition, % at 20 µM | Q9HD26 | actives 0.02% (n = 330,000) | purified CAL PDZ, TMR-peptide fluorescence polarization, 1 h;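 active means highest replicate inhibition of at least 40%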;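 further: plate controls were DMSO neutral control wells for no effect and unlabeled competitor peptide control wells for full effect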
#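 Material: tagged CAL PDZ domain; buffer or medium: 25 mM sodium phosphate pH 7.4, 150 mM NaCl, TCEP, IgG, Thesit; compound dosing: single point, 20 µM; schedule: 1 h incubation at room temperature before polarization reading; measured by: FP readout, S and P plane fluorescence; read-out basis: percent inhibition from loss of millipolarization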
# PGC1a acetyl inh: modulators of PGC1a acetylation; actives 0.17% (n = 350,000); inhibition, % at 15.6 µM; U2OS PGC1a acetylation, AlphaScreen anti-acetyl-lysine; with virally co-expressed GCN5 acetyltransferase;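 active means every replicate shows inhibition of at least 40%; inconclusive means mean inhibition at least 40% but some replicate below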;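 further: 0% = neutral control wells and 100% = positive control wells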
# The depositor's hits bear a star; ? = inconclusive; · = no result given; + = active, no number; ! = repeats disagree; [ ] = remark or other dose.
SMILES,miR-122 sensor,CFTR F508del cor,ARNT TACC3 PPI,CAL PDZ FP-1,CAL PDZ FP-2,PGC1a acetyl inh
O=C(NCCCn1ccnc1)Nc1cccc(Cl)c1,4,·,61*,-5,-2,0
Cc1ccc(C(C)C)cc1OCCn1cncn1,-2,·,1,66*,·,-11
Cc1ccc(CS(=O)Cc2ccc(C(=O)NCc3ccccc3)o2)cc1 (stereo not given),-4,0,-4,3,0,4
O=C(OCCOCCN=C1NS(=O)(=O)c2ccccc21)c1ccccc1,-5,1,12,5,-1,·
Cc1ccc(S(=O)(=O)Nc2cc3c(cc2N2CCOCC2)n(C)c(=O)c(=O)n3C)cc1,3,1,2,36*,0,-10
O=C(c1cnccn1)N1CC[C@@H]2[C@@H](CO)Nc3ccc(-c4ccccc4)cc3[C@@H]21,6[16.7 µM],1,2,·,·,16
COCc1[nH][nH]c(=O)c1/C=N/N1CCOCC1,·,2,-5,43*,-1,·
C[C@@H]1CCCCO[C@H](CN(C)C)[C@@H](C)CN([C@H](C)CO)C(=O)c2cc(NC(=O)Cc3ccccc3)ccc2O1,9[16.7 µM],-2,·,·,·,-1
CC(C)(C)NS(=O)(=O)c1ccc(CCC(=O)Nc2ccc3c(c2)OCCO3)cc1,2,·,-8,0,-1,-8
COc1ccc2c(c1)C(C)=CC(C)(C)N2S(=O)(=O)c1ccc(Br)cc1,114*,-1,7,4,-1,-83
CO[C@H]1CN(C)C(=O)c2ccc(NC(=O)C3CCCC3)cc2OC[C@H](C)N(C(C)=O)C[C@H]1C,·,1,4,·,·,0
CCn1c(=O)c2cc(S(=O)(=O)NC3CCCCC3)ccc2n(CC)c1=O,98*,·,0,-2,-2,-16
O=C(c1ccccc1F)N1CCCc2ccccc21,-1,0,-8,-1,0,5
CC(C)(C)S(=O)(=O)c1cnc(-c2ccccn2)nc1N,·,-2,59*,0,0,·
COc1cc(CN2CCN(Cc3ccccc3C(F)(F)F)CC2)cc(OC)c1OC,5,3,3,·,-2,63*
CC(C)NC(=O)N(C)C[C@@H]1Oc2ccc(NC(=O)Nc3ccc(C(F)(F)F)cc3)cc2CC(=O)N([C@@H](C)CO)C[C@H]1C,4[16.7 µM],-3,46*,·,·,3
Cc1ccc([C@@H]2CC=C(C(=O)O)[C@H](c3ccccc3)N2S(=O)(=O)c2ccc(C)cc2)cc1,·,0,0,50*,-1,·
CC(=O)Nc1ccc(S(=O)(=O)Nc2cccc(-c3nc4ccccc4o3)c2)cc1,138*,·,9,-2,-2,-4
COc1ccc(N2C(=O)CSC23C(=O)N2CCCc4cccc3c42)cc1 (stereo not given),-4,·,6,-2,0,-5
COc1cccc(NC(=O)N(C)C[C@H]2Oc3cc(-c4ccccc4F)ccc3S(=O)(=O)N([C@H](C)CO)C[C@@H]2C)c1,18[16.7 µM],-5,1,·,·,9
CCN(CC)S(=O)(=O)c1ccc(N2CCOCC2)c(NS(=O)(=O)c2ccc(C)c(C)c2)c1,·,·,-2,89*,0,·
CO[C@H]1CN(C)C(=O)c2ccc(NC(=O)C3CC3)cc2OC[C@H](C)N(Cc2cccc(F)c2)C[C@@H]1C,·,3,·,·,·,-11
CCN1CCN(C(=S)Nc2ccsc2C(=O)OC)CC1,-6,-1,-4,-2,-1,5
O=C(Nn1cc(C(=O)Nc2ccc(F)cc2F)c2ccccc2c1=O)c1cnccn1,0,-2,65*,-2,0,2
Cc1ccc(S(=O)(=O)N(C)C[C@@H]2Oc3c(NC(=O)NC(C)C)cccc3C(=O)N([C@@H](C)CO)C[C@@H]2C)cc1,2[16.7 µM],-2,0,·,·,-3
SMILES,miR-122 sensor,CFTR F508del cor,ARNT TACC3 PPI,CAL PDZ FP-1,CAL PDZ FP-2,PGC1a acetyl inh
CCN1CC2=C(OC(N)=C(C#N)C2c2cccs2)/C(=C/c2cccs2)C1 (stereo not given),-8,·,41,43*,0,3
COc1ccc(S(=O)(=O)N(C)C[C@H]2OCCCC[C@@H](C)Oc3ccc(NC(=O)NC(C)C)cc3C(=O)N([C@H](C)CO)C[C@@H]2C)cc1,-9[16.7 µM],0,0,·,·,-1
COC(=O)N/N=C/c1cc(Br)ccc1O,3,1,-9,-1,-3,11
COc1cc([N+](=O)[O-])cc(/C=N/NC(=O)c2ccc(NC(=O)c3ccc(C)cc3)cc2)c1O,-5,-6,-4,6,0,-27
COc1ccc(C#Cc2ccc3c(c2)[C@@H]2[C@@H](CCN2C(=O)c2cccc(F)c2)[C@@H](CO)N3)cc1,5[16.7 µM],8.7*,-2,·,·,-3
CC(=O)c1ccc(Nc2nc3ccccc3nc2NS(=O)(=O)c2cccs2)cc1,4,2,0,0,-1,·
Clc1cccc(-c2ccc(C=Nc3ccc(N4CCOCC4)cc3)o2)c1Cl,·,14*,-32,·,-1,4
O=C(/C=C/c1cc(Br)ccc1O)c1ccco1,195*,-2,7,-7,-1,-13
Cc1ccc(NS(=O)(=O)c2ccc(C(=O)NC3CCN(Cc4ccccc4)CC3)cc2)cc1,9,2,8,·,0,11
Cc1ccc2nc(C)c(Cl)c(=O)n2c1,-1,·,-3,-2,-1,14
Cc1ccc(CNC(=O)c2ccc3c(=O)c(O)c(-c4ccc(C)cc4)[nH]c3c2)cc1,8,14*,-6,-1,0,15
O=C(Nc1nc(-c2ccccn2)cs1)c1cc2ccccc2o1,7,2,66*,-9,-3,·
CN1C(=O)[C@H]2[C@@H](c3ccc(F)cc3)N3C(=O)c4ccccc4NC(=O)[C@@]3(C)[C@H]2C1=O,95*,·,-1,3,0,5
CCOC(=O)c1ccc(N2CCOCC2)c(NC(=O)c2c(-c3ccccc3)noc2C)c1,43,16*,·,·,·,-14
CN(C)S(=O)(=O)c1ccc(C(=O)NCc2nnc(SCC(=O)N3CCCCCC3)o2)cc1,-4,-1,-4,8,-2,0
C[C@@H]1CN([C@@H](C)CO)C(=O)c2cc(NC(=O)C3CC3)ccc2O[C@H]1CN(C)Cc1ccc2c(c1)OCO2,30[16.7 µM],1,-3,·,·,1
COc1ccc(C#Cc2ccc([C@H]3[C@H]4CN(C(=O)c5ccncc5)CCCCN4[C@H]3CO)cc2)cc1,12[16.7 µM],9.3*,6,·,·,10
COc1ccc(CNc2nc3nc(C)c(Cl)c(=O)n3[nH]2)cc1OC,5,·,-4,-9,1,1
c1cncc(CNc2ncnc3sc4c(c23)CCCC4)c1,·,5,-2,-7,-4,·
